# High-throughput results as filed in PubChem.
# This is a sample that favours compounds with a hit; in the whole collection about 3.5% have one here.
# MrgX1 PAM = positive allosteric modulators of MrgX1, primary screen, HEK293 cells, Fluo-4 calcium flux; B-score at 10 µM; hit rate 0.63% among 310,000; FDSS; hits give high values;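 active = plate-corrected calcium response at least 3 library SD above typical, normal starting fluorescence, not activating the receptor alone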;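 also: compound read alongside a low EC10 to EC30 dose of BAM8-22 agonist; peak minus trough fluorescence over baseline measured at the second addition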
# Target sequence (Q96LB2 whole entry, looked up): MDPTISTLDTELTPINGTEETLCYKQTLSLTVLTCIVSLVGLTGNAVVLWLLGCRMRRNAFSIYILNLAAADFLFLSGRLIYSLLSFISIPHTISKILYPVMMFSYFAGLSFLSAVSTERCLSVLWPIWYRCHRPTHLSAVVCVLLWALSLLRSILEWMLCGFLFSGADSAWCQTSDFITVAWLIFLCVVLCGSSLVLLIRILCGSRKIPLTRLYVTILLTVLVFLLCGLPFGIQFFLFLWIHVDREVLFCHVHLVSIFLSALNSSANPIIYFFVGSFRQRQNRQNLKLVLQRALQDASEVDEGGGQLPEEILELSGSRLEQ
# RGS4 act = RGS4 potentiators or activators, primary screen, cell-based, HEK293 M3R inducible RGS4, calcium flux; carbachol calcium flux Fluo4; hits give low values; B-score at 10 µM; hit rate 0.92% among 310,000; AID 463111, 2010;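 active = B-score of the integrated calcium signal more than 4 SD below the library mean, with starting fluorescence not abnormally high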;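 also: negative B-score means reduced calcium response which marks RGS4 activation or potentiation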
#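 System – HEK293 FlpIn-TREx cells, stable M3R, doxycycline-inducible RGS4 · Reagent – ECmax carbachol challenge · Times – compound preincubation 20 min at room temperature before agonist · Technique – Fluo4 fluorescence kinetic imaging of calcium · Measure – B score of integrated Fluo4 ratio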
# RGS4 inh = RGS4 inhibitors, primary screen, cell-based, HEK293 M3R inducible RGS4, calcium flux; Regulator of G-protein signaling 4 (Homo sapiens), P49798; Fluo-4 calcium flux; hits give high values; triggered by carbachol at its EC20; B-score at 10 µM; hit rate 0.45% among 310,000; AID 463165, 2010;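 active = B-score, a plate-corrected calcium signal, over three deviations above library mean, with baseline fluorescence within five deviations of library mean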;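 also: RGS4 expression induced by doxycycline in cells with stable M3 receptor; B-score is computed from the integrated fluorescence ratio over baseline after carbachol; higher B-score means a larger calcium signal and so more RGS4 inhibition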
# Target sequence (P49798 whole entry, looked up): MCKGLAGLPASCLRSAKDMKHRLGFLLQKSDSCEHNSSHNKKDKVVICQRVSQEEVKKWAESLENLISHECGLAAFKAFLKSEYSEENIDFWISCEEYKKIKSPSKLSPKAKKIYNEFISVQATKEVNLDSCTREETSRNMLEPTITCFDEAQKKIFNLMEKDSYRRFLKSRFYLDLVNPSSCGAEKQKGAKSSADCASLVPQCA
# MrgX1 agonist = agonists of human MrgX1 receptor, primary screen, HEK293 cells, Fluo-4 calcium flux | Mas-related G-protein coupled receptor member X1 (Homo sapiens), Q96LB2 | Fluo-4 calcium fluorescence, agonist mode; hits give high values | B-score at 10 µM | hit rate 0.44% among 310,000 | AID 588627, 2011;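 active = calcium response B-score plate-corrected fluorescence ratio at least 3 library SD, with starting fluorescence B-score inside 5 SD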
#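 System: HEK293 cells stably expressing human MrgX1 receptor; Dosing: test compound in the initial addition of three; Schedule: overnight plating, then 30 min 37 °C plus 30 min room-temperature dye loading; Detection: kinetic calcium dye fluorescence, Fluo-4 NW; Controls: per-plate positive and negative controls for Z′ factor.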
# MrgX1 antag = antagonists of human MrgX1 receptor, primary screen, HEK293 cells, Fluo-4 calcium flux; Mas-related G-protein coupled receptor member X1 (Homo sapiens), Q96LB2; BAM8-22 antagonism; hits give low values; B-score at 10 µM; hit rate 1.3% among 310,000;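 active = calcium-response B-score plate-corrected more than 3 library SD below zero, starting fluorescence within 5 deviations, no agonist response on first addition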;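 also: peak minus trough fluorescence over baseline after final BAM8-22 challenge near maximal dose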
# MrgX1 ant reconf = MrgX1 receptor antagonists, duplicate retest, confirmation, HEK293 cells, Fluo-4 calcium flux | shares compounds with MrgX1 antag | BAM8-22 calcium flux; hits give low values | remaining BAM8-22 calcium response % of control (hits give low values), % at 10 µM | hit rate 19% among 2,300 | AID 602420, 2012;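 active = remaining agonist calcium response no higher than 100% minus 3 SD of agonist-only control wells, with starting fluorescence near control levels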;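 also: agonist BAM8-22 given at a near maximal EC90 to ECmax level; peak minus minimum fluorescence divided by baseline after agonist addition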
# HEK293 Ca flux = nonspecific calcium signal in parental HEK293, confirmation, counter-screen for MrgX1 antagonist project, parental HEK293 cells, Fluo-4 calcium flux; Fluo-4 calcium fluorescence, FDSS; AID 624111, 2012; hit rate 2% among 4,000; fluorescence ratio F(max-min)/F0 at 10 µM; shares compounds with MrgX1 antag;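 active = duplicate-averaged calcium fluorescence ratio at least three times the standard deviation of buffer wells, a nonspecific response in parental cells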
# HEK293 Ca counter = calcium response in parental HEK293 cells, primary screen, counter-screen for MrgX1 allosteric activator project, cell-based, Fluo-4 calcium flux, duplicate | shares compounds with MrgX1 antag | Fluo-4 fluorescence ratio; hits give high values | fluorescence ratio F(max-min)/F0 at 10 µM | hit rate 0.4% among 4,000 | AID 624114, 2012;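 active = calcium fluorescence ratio, averaged over duplicates, at least 3 SD of the buffer-well ratio, meaning a nonspecific response in receptor-free cells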;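 also: untransfected parental HEK293 lacking MrgX1 used as counterscreen for MrgX1 allosteric activators; fluorescence change taken during the second addition on a kinetic imager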
# HEK293 Ca cntr2 = calcium response in parental HEK293 cells, primary screen, counter-screen for MrgX1 agonist project, cell-based, Fluo-4 calcium flux, duplicate, agonist mode; shares compounds with MrgX1 antag; Fluo-4 calcium fluorescence (FDSS); hits give high values; fluorescence ratio F(max-min)/F0 at 10 µM; hit rate 8.7% among 4,000;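 active = calcium fluorescence ratio at least three times the spread of buffer wells, meaning a non-specific response in parental cells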
# Hits are given with their value; 0 = inactive; - = no result given.
SMILES,MrgX1 PAM,RGS4 act,RGS4 inh,MrgX1 agonist,MrgX1 antag,MrgX1 ant reconf,HEK293 Ca flux,HEK293 Ca counter,HEK293 Ca cntr2
O=C(Nc1ccccc1C(=O)NCCc1ccccc1)c1cnccn1,0,0,0,0,0,-,-,-,-
O=C(N=C1SC2CS(=O)(=O)CC2N1c1ccc(F)c(Cl)c1)C1CCCO1 (stereo not drawn),0,0,0,0,0,-,-,-,-
Cc1cc(C)c2cc3c(ccn3C3OC[C@H](O)[C@H](O)[C@H]3O)cc2n1 (stereo partly drawn),0,0,0,0,-6.4,0,0,0,0
CC(=O)c1ccc(C(=O)N2CCc3c([nH]c4ccccc34)C2c2cccc(C)n2)s1 (stereo not drawn),0,0,0,0,0,-,-,-,-
CC1(C(=O)N2CCC(CC3CC(c4cccc(Br)c4)=NO3)(C(=O)NCC3CCCCC3)CC2)CC1 (stereo not drawn),0,0,0,0,0,-,-,-,-
Cc1ccc(S(=O)(=O)NCC(c2ccco2)N2CCc3ccccc32)cc1 (stereo not drawn),0,0,0,0,-5.57,0,0,0,0
CCn1ccc(C(=O)Nc2ccc3c(c2)CCC3)n1,0,0,0,0,0,-,-,-,-
Cc1ccc(-c2cc(-c3ccccc3O)nc(N/N=C/c3cccnc3)n2)cc1,0,0,0,0,0,-,-,-,-
C=C(C)COc1ccc(-c2nc(N)ncc2Oc2ccc(OC)cc2)c(O)c1,0,0,0,0,-4.6,0,0,0,0
CCCCNc1c(NC(C)=O)c(=O)oc2ccccc12,0,0,0,0,0,-,-,-,-
O=S1(=O)CC(O)C(Nc2ccccc2Cl)C1 (stereo not drawn),0,0,0,0,-7.92,0,0,0,0
CCSc1nnc(NC(=O)C(CC)Oc2ccccc2)s1 (stereo not drawn),0,0,0,0,-6.62,0,0,0,0
Cc1ccc(S(=O)(=O)NCC(c2ccco2)N2CCc3ccccc3C2)cc1 (stereo not drawn),0,0,0,0,-5.14,0,0,0,0
CC1CC(=O)c2cnc(NCc3ccco3)nc2C1 (stereo not drawn),0,0,0,0,-7.2,0,0,0,0
COc1ccc(OC)c(-n2c(SCC(N)=O)nnc2-c2c[nH]c3ccccc23)c1,0,0,0,0,-6.7,0,0,0,0
Cc1ccc(-c2nc(CSCC(=O)N3CCCC3)c(C)o2)cc1,0,0,0,0,0,-,-,-,-
CN(CC(=O)Nc1ccc(F)c(F)c1)S(=O)(=O)c1cccc2nsnc12,0,0,0,0,-10.2,0,0,0,0
O=C1Cc2ccccc2C(=O)N1c1cccc(Cl)c1,0,0,0,0,0,-,-,-,-
COc1ccc(CCn2c(N)c(C(=O)NCc3ccco3)c3nc4ccccc4nc32)cc1,0,0,0,0,0,-,-,-,-
COc1ccc(-c2noc(CN(C(=O)c3cccs3)C(C)C)n2)cc1,0,0,0,0,-4.8,0,0,0,0
Cc1onc(-c2ccccc2)c1C(=O)NCc1ccc(Cl)cc1,0,0,0,0,0,-,-,-,-
Cc1cc(NC(=O)c2cccnc2)ccc1Br,0,0,0,0,-7.5,0,0,0,0
CN(C)CCN1CC(O)=C(c2nc3ccccc3s2)C1=N,0,0,0,0,-5.7,0,0,0,0
Cc1c(NC(=O)C2(c3ccc(Cl)cc3)CCCC2)c(=O)n(-c2ccccc2)n1C,0,0,0,0,0,-,-,-,-
